# Compound activity: PubChem, several laboratories
# Fibroblast inh – antiproliferative effect on LL 47 fibroblasts – human, LL 47 cells, CellTiter-Glo luminescence, primary screen; LL 47 human lung fibroblast viability, ATP luminescence; active compounds read low; viability, % at 10 µM; hit rate 1.1% among 85,000; AID 719, 2007;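 active = viability at or below 50% in the single dose screen; inactive = viability above 50%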;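 note: compound exposure lasted 72 h before the ATP readout; 100% = median luminescence of untreated cell-only wells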
#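 Material: Human LL 47 lung fibroblast cells | Input: 1,150 cells/well | Buffer or medium: IMEM plus 15% FBS | Compound dosing: 0.1% DMSO in all compound wells | Times: Overnight cell rest, 72 h compound treatment at 37 °C | Signal: CellTiter-Glo luminescence measuring cellular ATP | Measure: % viability versus median cells-only luminescence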
# HUVEC inhibit – inhibitors of HUVEC proliferation, primary screen, cell-based, 384-well; hit rate 1.1% among 86,000; viability, % at 10 µM (by protocol); CellTiter-Glo luminescence, 72 h; active compounds read low;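 active = viability at or below 30%; inactive = viability above 30%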;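 note: 100% = median luminescence of DMSO-only cell control wells on each plate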
# H69AR inhibit – proliferation blockers of H69AR lung cancer cells, primary screen, cell-based, human, 86K library; H69AR lung tumor viability, ATP luminescence, 72 h; active compounds read low; viability, % at 10 µM; hit rate 6% among 85,000; AID 598, 2007;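 active = viability at or below 40%; inactive = viability above 40%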;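 note: multidrug resistant small cell line overexpressing MRP-1 efflux transporter; 100% = mean luminescence of untreated control wells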
# Jurkat viability – cytotoxicity toward Jurkat T cells, primary screen, cytotoxicity control, cell-based, Jurkat E6.1, 60K MLSMR library; Jurkat E6.1 viability, ATP luminescence, 48 h; inhibition, % at 4 µM; hit rate 1.2% among 56,000;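 active = inhibition above the mean inhibition of all tested compounds plus 3 SD, cut at about 28% in these data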
# Numbers without * were called inactive; x = not tested or not shown. Sampled rows, rich in hits. Any-hit rate of the full collection: about 6.6%.
SMILES,Fibroblast inh,HUVEC inhibit,H69AR inhibit,Jurkat viability
O=C1C(c2ccnc3ccccc23)=C(O)c2ccccc21,73,62,34*,x
COC(=O)c1[nH]c2c(c1C)C(=O)CC(c1cccs1)C2 (centres undefined),47*,46,34*,97*
COc1cc(C)ccc1S(=O)(=O)N1CCN(C23CC4CC(CC(C4)C2)C3)CC1,101,101,78,x
O=c1cc(CSc2nnc(-c3cccs3)n2Cc2ccccc2)nc2sc3ccccc3n12,x,86,66,71*
COC(=O)c1[nH]c2cc(C)ccc2c1NC(=O)CN1CCCc2ccccc21,x,x,x,3
O=C(C1CC1)N1CCC(c2nc(-c3ccc(S(=O)(=O)N4CCCC4)cc3)no2)CC1,109,98,93,x
O=C(NNC1=C(C(=O)C(F)(F)F)CCC1)c1cccc(Cl)c1,69,23*,29*,x
CCOC(=O)c1[nH]c(C)c(C(=O)c2ccc(C)cc2)c1C,46*,41,29*,x
CN(C)c1ccc2c(c1)OC(N)=C(C#N)C2c1cccc(F)c1 (centres undefined),55,31,25*,86*
Cc1ccc(NC2=Nc3ccccc3N3C2=Nc2c(c(C)nn2-c2ccccc2)C3c2ccc(O)c(O)c2)cc1 (centres undefined),37*,15*,16*,x
Cc1cc(O)c(-c2cc(C(=O)Nc3ccc(S(=O)(=O)N4CCOCC4)cc3)[nH]n2)cc1C,49*,45,33*,14
CC1CCCCC1n1c(=S)[nH]c2ccccc2c1=O (centres undefined),82,82,18*,x
Cc1ccc(S(=O)(=O)Nc2cccc3ncccc23)s1,x,x,x,31*
CCOC(=O)Cc1c(C)nc2cc(-c3ccc(C(C)(C)C)cc3)[nH]n2c1=O,55,64,37*,x
N=c1c2c(n(Cc3ccccc3)c3c1CCC3)CCC2,83,95,89,64*
Cn1c(Cc2ccccc2)nnc1SCC(=O)c1ccc(Br)s1,93,97,93,5
Clc1ccc(C2=Nn3c(nnc3-c3n[nH]c4c3CCC4)SC2)cc1,53,57,15*,92*
Clc1ccccc1OCc1nnc(-c2ccccc2Br)o1,102,98,89,-1
Cc1noc(C)c1CSc1nnc(-c2ccncc2)n1-c1ccc(Cl)c(Cl)c1,100,87,73,3
NC(=O)C1CCN(C(=O)c2ccco2)CC1,94,98,97,x
Clc1ccc(C(c2nnnn2C2CCCCC2)N(Cc2cccnc2)Cc2ccco2)cc1 (centres undefined),91,97,36*,5
CCn1c(C)c2c(C)nnc(C)c2c1C,104,99,95,x
CCC(NC(=O)N(Cc1ccccc1)Cc1ccc2c(c1)OCO2)(C(F)(F)F)C(F)(F)F,99,85,37*,x
CCOC(=O)C1C(=O)C=C(c2ccc(Br)cc2)CC1c1ccco1 (centres undefined),100,97,28*,x
Oc1ccc(-c2csc(-c3ccccc3)n2)cc1O,72,29*,20*,x
SMILES,Fibroblast inh,HUVEC inhibit,H69AR inhibit,Jurkat viability
CC1CCN(S(=O)(=O)c2ccc(S(=O)(=O)NCc3ccccc3)cc2)CC1,90,76,38*,x
COc1ccc(Cl)cc1N1CCN(CCNC(=O)Nc2ccccc2C)CC1,75,5.3*,19*,-2
CN(Cc1ccccc1)c1nc(N)c([N+](=O)[O-])c(Nc2cccc(F)c2)n1,97,110,86,x
N#CC1=C(N)Oc2cc(O)ccc2C1c1cccs1 (centres undefined),100,96,67,9
O=C(CN1CCCN(S(=O)(=O)c2ccc(Br)cc2)CC1)Nc1ccc2c(c1)OCO2,93,89,12*,8
Cc1cc(=O)oc2cc(OCC3CC(c4ccccc4)=NO3)ccc12 (centres undefined),91,64,24*,x
COC(=O)c1[nH]c2ccc(Br)cc2c1NC(=O)CN1CCCc2ccccc21,75,64,21*,x
CNC(=O)c1c(O)c2cccc3c2n(c1=O)CC3,95,102,103,-4
Oc1ccccc1-c1nnc(SCCN2CCOCC2)n1Cc1ccccc1,24*,88,15*,78*
CCCCn1c(SC(C)C(=O)c2ccc(OC)cc2)nc2cc(S(N)(=O)=O)ccc21 (centres undefined),98,102,33*,x
CCN(CC(=O)Nc1c(C(=O)OC)[nH]c2ccc(C)cc12)c1ccc2c(c1)OCO2,108,76,51,3
COCCN(C(=O)C(C)C)c1nnc(-c2ccc(C)cc2)s1,110,116,87,x
COc1ccccc1C(=O)NC(=Nc1nc2ccccc2o1)NC(=O)c1ccccc1OC,71,14*,18*,x
Cc1cnc(NC(=O)c2ccc(-c3nc4ccccc4s3)o2)s1,103,91,28*,x
CCN(CC)c1ccc(NC(=O)CC2Oc3ccccc3NC2=O)c(C)c1 (centres undefined),87,78,25*,5
CCCS(=O)(=O)c1c(S(=O)(=O)CCC)c2cnccn2c1C(=O)c1ccc(Cl)cc1,84,92,92,x
COc1ccc(S(=O)(=O)Nc2nc3ccccc3s2)cc1OC,85,82,99,x
CCOC(=O)N1CCC(NC(=O)CNS(=O)(=O)c2ccc(Br)s2)CC1,90,74,23*,19
N/C(Cc1ccc([N+](=O)[O-])cc1)=N\OC(=O)c1ccc2ccccc2c1,74,24*,66,x
O=C(CN1CCC(NC(=O)c2ccccc2F)CC1)NCc1ccc(F)cc1,102,89,3.2*,x
Cc1ncc(CO)c2c1OC(C)(C)OC2,98,100,102,-8
CCOc1ccc(OCC)c(NC(=O)Nc2ccc3c(c2)N(C)C(=O)CS3)c1,97,60,45,x
Cc1ccc(C)c(Cc2c(C)nc3c(C(=O)NCc4ccc5c(c4)OCO5)cnn3c2C)c1,91,90,61,x
COc1ccccc1N1C(=O)c2ccccc2NC1c1ccncc1 (centres undefined),100,95,101,x
Cn1c(=O)cc(SCC(=O)Nc2ccccn2)c2ccccc21,96,98,103,-10
SMILES,Fibroblast inh,HUVEC inhibit,H69AR inhibit,Jurkat viability
CCOc1cc2[nH]c(=O)n(CCCCCC(=O)NCc3ccc4c(c3)OCO4)c(=O)c2cc1OCC,34*,31,18*,1
COCC(C)NCc1ccccc1C (centres undefined),97,88,88,-2
Cn1c(C2CCCN2C(=O)OC(C)(C)C)n[nH]c1=S (centres undefined),92,96,1.8*,-4
Cn1cc(CC(=O)Nc2cccc(C#N)c2)c2ccccc21,105,99,81,x
Cc1ccc2cc(C)c(SCC#N)nc2c1,88,90,97,0
CCOc1ccccc1NC(=O)c1cccc(NC(=O)c2ccco2)c1,60,58,25*,81*
CC1(C)Cc2c(c(N3CCOCC3)nc3sc4c(NCc5ccco5)nnnc4c23)CS1,84,87,37*,x
Cc1ccc(S(=O)(=O)c2c(C)nn(C(C)(C)C)c2OC(=O)c2cccs2)cc1,101,12*,110,-2
